Assay outcomes as filed in PubChem BioAssay.
The list is not random: actives were taken first. Their share in the collection is about 1.9%.
PLC-gamma1 inh – inhibitors of human phospholipase C gamma1; purified PLC-gamma1, fluorogenic substrate, fluorescence; P19174; inhibition, % at 12.2 µM; AID 720700; hit rate 0.84% among 370,000; in the data active means inhibition above about 9.5%
ASAP1 GAP inh – blocks human ASAP1-stimulated Arf1 GTP hydrolysis; Q9ULH1; hit rate 0.19% among 360,000; inhibition, % at 16.5 µM; GDP FP detection; in the data active means inhibition above about 25%;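 further: 0% = vehicle with enzyme and substrate and 100% = no enzyme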
Target sequence (Q9ULH1 325-724 limits assumed): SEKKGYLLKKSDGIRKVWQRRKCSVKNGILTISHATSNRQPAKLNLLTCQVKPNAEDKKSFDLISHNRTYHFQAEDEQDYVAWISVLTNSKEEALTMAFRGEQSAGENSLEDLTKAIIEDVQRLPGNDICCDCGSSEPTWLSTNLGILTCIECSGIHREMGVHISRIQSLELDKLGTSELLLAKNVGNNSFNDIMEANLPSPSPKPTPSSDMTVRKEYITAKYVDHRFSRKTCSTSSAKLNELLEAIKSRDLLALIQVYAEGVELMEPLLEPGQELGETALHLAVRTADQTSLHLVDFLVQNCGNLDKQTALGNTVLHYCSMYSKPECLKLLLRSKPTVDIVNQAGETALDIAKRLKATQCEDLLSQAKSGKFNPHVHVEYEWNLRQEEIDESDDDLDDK
PLCb3 inh – PLC-beta3 (human) inhibition, primary screen | inhibition, % at 12.2 µM | hit rate 0.18% among 370,000 | Purified PLC-beta3, fluorogenic substrate, fluorescence | Q01970; in the data active means inhibition above about 11%;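 further: 0% = median of compound wells on plate and 100% = full blocker control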
sPLA2-III inh – Inhibits HGIII-sPLA2 liposome hydrolysis, primary screen. Q9NZ20. QFRET BODIPY PC-A2 liposome hydrolysis, fluorescence. inhibition, % at 12.2 µM. hit rate 0.56% among 370,000. AID 743126;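 active means inhibition above mean plus 3 SD of compounds lying within the high and low control bounds, cut at about 19% in these data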;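 further: 0% = median of test compound wells and 100% = no enzyme DMSO wells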
ARFGAP1 inh – inhibitors of rat ARFGAP1 | Arfgap1-stimulated ARF1 GTP hydrolysis, GDP FP detection | inhibition, % at 16.5 µM | hit rate 0.26% among 360,000 | AID 651572;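 active means inhibition above a per-plate limit, mean inhibition of low control wells plus 3 SD, cut at about 25% in these data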;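 further: 0% = DMSO wells with enzyme and 100% = wells lacking Arfgap1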
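Material – truncated rat Arfgap1 GAP domain · Buffer or medium – HEPES-based buffer, pH 7.5 · Reagent – human ARF1(Δ1-17)-GTP substrate · Dosing – 16.5 µM single point, 1.26% DMSO · Schedule – GTP hydrolysis reaction 2 h at 25 °C · Technique – GDP detection by fluorescence polarization · Benchmarks – No-Arfgap1 wells (100%) versus DMSO full-reaction wells (0%) · Repeats – single replicate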
Numbers without * were called inactive; i = inactive; x = not tested or not shown.

SMILES	PLC-gamma1 inh	ASAP1 GAP inh	PLCb3 inh	sPLA2-III inh	ARFGAP1 inh
CC[C@]12c3[nH]c4ccc(OC)cc4c3CCN1C(=O)C(CC(=O)NCc1cccc(C(F)(F)F)c1)C[C@@H]2C(=O)N1CCN(C(=O)c2ccco2)CC1 (stereo not given in full)	11.4*	-8.8	5.2	-19.3	2.9
COc1ccc(-c2cc(C(=O)NNC(=S)NC(=O)c3c(-c4ccccc4)noc3C)[nH]n2)cc1	-0.3	2.2	-1.8	23.8*	1.8
Cc1ccc(-c2cc(-c3nnc(SCC(=O)Nc4ccccc4-c4ccccc4)n3N)[nH]n2)cc1	2.0	x	-2.1	-30.2	x
C[C@@H]1CN([C@H](C)CO)C(=O)c2cc(Br)cnc2O[C@H]1CN(C)C(=O)c1ccccc1	10.9*	1.1	7.0	2.5	5.8
O=S(=O)(Nc1cc(Sc2ncn[nH]2)c(O)c2ccccc12)c1ccccc1	3.8	24.8*	-4.5	-13.2	5.3
COc1ccc(C2=NS(=O)(=O)N(C)C(C(=O)Nc3ccc(OC)c(OC)c3)=C2)cc1	-3.8	13.7	-0.8	-12.3	20.4
COc1ccc2c(c1OC)C(=O)OC2CC(=O)c1ccc(O)cc1 (stereo not given)	-149.1	-2.8	-185.6	0.9	-1.2
COC(=O)[C@]12C[C@H](CC(=O)NCc3cccs3)C(=O)N(Cc3ccco3)C1=C[C@H](COCc1ccccc1)O[C@@H]2C	0.1	x	1.4	-9.9	x
Cc1cc(N2CCNC[C@H]2C)ccc1N1C[C@@H](C)O[C@@H](C)C1	0.0	-3.2	3.7	-2.1	8.0
S=c1[nH]c(-c2ccccc2)cn1/N=C/c1ccc(Br)cc1	-29.6	9.7	-48.7	-0.1	-7.8
O=C(NCCc1ccccc1)OCc1cn(Cc2ccccc2F)nn1	1.7	x	1.5	6.7	x
CCN(CC)Cc1cc(Nc2c3ccccc3nc3c4ccccc4n(C)c23)cc(CN(CC)CC)c1O	-351.6	-3.5	-464.1	21.3*	-5.3
COC(=O)C1CCN(C(=O)CCn2nnc(-c3cccs3)n2)CC1	-3.1	x	-4.7	9.9	x
Brc1ccc(-c2csc(N3CCC(c4nn[nH]n4)CC3)n2)cc1	0.3	x	-4.3	-29.2	x
CC(C)C(=O)NC(c1cccc([N+](=O)[O-])c1)c1ccc2cccnc2c1O (stereo not given)	-0.5	-4.2	-4.9	22.5*	-12.1
CN(C)c1ccc(C=c2c3ccccc3n3c2c2ccccc2[n+]3C)cc1	-7.7	59.4*	-18.8	-30.5	95.0*
N#Cc1ccc(/C=C2\CC3(OC(=O)c4ccc(Cl)cc4)CCCN2C3)cc1 (stereo not given)	-1.5	x	-0.3	-5.8	x
CCn1c(COc2ccccc2)nnc1SCc1ccc(C#N)cc1	9.6*	13.2	5.5	-4.4	-2.7
Cc1ccc(S(=O)(=O)c2ccc([N+](=O)[O-])cn2)cc1	10.8*	2.3	5.9	3.2	0.6
O=C(NC1CCCCN(Cc2cccc(Cl)c2)C1=O)c1cccc([N+](=O)[O-])c1 (stereo not given)	-1.5	x	-0.9	-1.3	x
COc1ccc(NC(=O)CSc2nc3sc4c(c3c(=O)n2-c2ccc(OC)cc2)CCN(C)C4)cc1	-20.6	11.9	-37.5	-1.9	19.6
O=C(c1ccccc1)c1c2c(cc3sc4ccccc4[n+]13)-c1cccc3cccc-2c13	-265.2	5.2	-260.5	23.4*	20.2
O=C(O)C1=NN(c2cc(Cl)c(S(=O)(=O)O)cc2Cl)C(=O)C1	14.8*	3.0	1.0	-0.6	-7.4
CC1=NN(c2ccccc2)C(=O)C1=Cc1ccccc1	10.3*	-2.3	4.7	3.2	-11.5
O=C(CSc1nnc(-c2ccccn2)n1-c1ccc(Cl)cc1)Nc1ccc(S(=O)(=O)Nc2nccs2)cc1	-1.9	x	2.9	-44.6	x
SMILES	PLC-gamma1 inh	ASAP1 GAP inh	PLCb3 inh	sPLA2-III inh	ARFGAP1 inh
COc1ccc(-c2ccc3c(=O)cc(-c4ccsc4)oc3c2)cn1	-438.0	25.7*	i	1.4	36.3*
COc1ccc(/C=N/NC(=S)Nc2ccccc2[N+](=O)[O-])cc1O	-5.9	4.8	-6.8	20.0*	-0.4
COC(=O)c1cc(S(=O)(=O)NCC2CCN(Cc3cccc(F)c3)CC2)cn1C	2.2	2.3	-1.5	0.3	-3.0
CCOC(=O)c1ccc(N2C(=O)c3n[nH]c(-c4ccco4)c3C2c2cccc([N+](=O)[O-])c2)cc1 (stereo not given)	13.4*	9.9	1.9	6.7	11.4
C=CCN=C1NC(CCc2ccccc2)C(C(=O)OC)=C(C)N1C (stereo not given)	-1.7	-4.2	-4.4	13.7	-3.2
COC(=O)C1=C(C)N(C)C(=NCc2ccc(OC)cc2)NC1c1cccc(F)c1 (stereo not given)	1.6	-2.9	2.0	6.6	2.9
C=CCn1c(CSCc2ccc(F)cc2)n[nH]c1=S	-0.1	-11.4	-2.2	14.7	0.7
CCOC(=O)c1ccc(N2C(=O)c3n[nH]c(C)c3C2c2ccco2)cc1 (stereo not given)	2.0	7.1	4.1	-9.6	-4.4
